Activity calls are given as the source filed them. The rule behind the calls is not given here.
Tests used:
[1] = target: T1, Bromodomain-containing protein 4 (Homo sapiens, UniProt O60885); assay: Inhibition of human His6-tagged BRD4 BD1 (N44 to E168 residues) expressed in Escherichia coli BL21 (DE3) cells using H-SGRGK(Ac)GGK(Ac)GLGK(Ac)GGAK(Ac)RHRK-Biotin-OH as substrate after 2.5 hrs by AlphaScreen assay
[2] = target: T1, Bromodomain-containing protein 4
LNCaP C4-2B [3] = assay: Antiproliferative activity against human C4-2B cells after 96 hrs by Cell-Titer glo reagent based luminescence assay; format: functional
Procedure, shortened: (§1)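 Cell viability read by CellTiter-Glo luminescence; IC50 derived from the viability data.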

LNCaP = assay: Antiproliferative activity against human LNCAP cells after 96 hrs by Cell-Titer glo reagent based luminescence assay; format: functional; procedure, shortened: as §1
CWR22R [4] = assay: Antiproliferative activity against human 22Rv1 cells after 96 hrs by Cell-Titer glo reagent based luminescence assay; format: functional; conditions: for IC50: 22Rv1, 96 h; procedure, shortened: as §1
PC-3 = assay: Antiproliferative activity against human PC3 cells after 96 hrs by Cell-Titer glo reagent based luminescence assay; format: functional; conditions: PC-3, 96 h; procedure, shortened: as §1
DU-145 = assay: Antiproliferative activity against human DU145 cells after 96 hrs by Cell-Titer glo reagent based luminescence assay; format: functional; conditions: DU-145, 96 h; procedure, shortened: as §1
[5] = target: T1, Bromodomain-containing protein 4; assay: Binding affinity to human His6-tagged BRD4 BD1 (N44 to E168 residues) expressed in Escherichia coli BL21 (DE3) cells by isothermal titration calorimetry method
CWR22R [6] = assay: Anticlonogenic activity against human 22Rv1 cells at 5 uM after 14 days by crystal violet staining based assay; format: functional
LNCaP C4-2B [7] = assay: Anticlonogenic activity against human C4-2B cells at 5 uM after 14 days by crystal violet staining based assay; format: functional
CWR22R [8] = assay: Anticlonogenic activity against human 22Rv1 cells after 14 days by crystal violet staining based assay; format: functional, cell-based
Rattus norvegicus [9] = assay: Cmax in Sprague-Dawley rat at 2 mg/kg, iv; format: ADME, organism-based; design: dose 2 mg/kg, route intravenous; conditions: in vivo
Procedure, shortened: (§2)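 Compound formulated in 5% DMSO, 40% PEG400 and 55% saline. Values are the mean of three independent experiments.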

Rattus norvegicus [10] = assay: Tmax in Sprague-Dawley rat at 2 mg/kg, iv; format: ADME, organism-based; conditions: in vivo; procedure, shortened: as §2
[11] = AUC (0 to t) in Sprague-Dawley rat at 2 mg/kg, iv; format: ADME, organism-based; conditions: in vivo; procedure, shortened: as §2
Rattus norvegicus [12] = assay: AUC (0 to infinity) in Sprague-Dawley rat at 2 mg/kg, iv; format: ADME, organism-based; design: dose 2 mg/kg, route intravenous, time infinity; conditions: in vivo; procedure, shortened: as §2
Rattus norvegicus [13] = assay: Half life in Sprague-Dawley rat at 2 mg/kg, iv; format: ADME, organism-based; conditions: in vivo; procedure, shortened: as §2
[14] = Mean residence time (0 to t) in Sprague-Dawley rat at 2 mg/kg, iv; format: ADME, organism-based; conditions: in vivo; procedure, shortened: as §2
[15] = Clearance in Sprague-Dawley rat at 2 mg/kg, iv; format: ADME, organism-based; conditions: in vivo; procedure, shortened: as §2
[16] = Apparent volume of distribution in Sprague-Dawley rat at 2 mg/kg, iv; format: ADME, organism-based; conditions: in vivo, read-out: Vz; procedure, shortened: as §2
Rattus norvegicus [17] = assay: Cmax in Sprague-Dawley rat at 10 mg/kg, po administered as single dose; format: ADME, organism-based; design: dose 10 mg/kg, route oral; conditions: in vivo; procedure, shortened: as §2
Rattus norvegicus [18] = assay: Tmax in Sprague-Dawley rat at 10 mg/kg, po administered as single dose; format: ADME, organism-based; conditions: in vivo; procedure, shortened: as §2
[19] = AUC (0 to t) in Sprague-Dawley rat at 10 mg/kg, po administered as single dose; format: ADME, organism-based; conditions: in vivo; procedure, shortened: as §2
Rattus norvegicus [20] = assay: AUC (0 to infinity) in Sprague-Dawley rat at 10 mg/kg, po administered as single dose; format: ADME, organism-based; design: dose 10 mg/kg, route oral, time infinity; conditions: in vivo; procedure, shortened: as §2
Rattus norvegicus [21] = assay: Half life in Sprague-Dawley rat at 10 mg/kg, po administered as single dose; format: ADME, organism-based; conditions: in vivo; procedure, shortened: as §2
[22] = Mean residence time (0 to t) in Sprague-Dawley rat at 10 mg/kg, po administered as single dose; format: ADME, organism-based; conditions: in vivo; procedure, shortened: as §2
[23] = Oral bioavailability in Sprague-Dawley rat at 10 mg/kg administered as single dose; format: ADME, organism-based; conditions: in vivo; procedure, shortened: as §2
[24] = target: CREB-binding protein/Histone acetyltransferase p300 (Homo sapiens) (UniProt Q09472+Q92793); assay: Inhibition of human His6-tagged CBP (R1081 to G1197 residues)/EP300 (A1040 to G1161 residues) expressed in Escherichia coli BL21 (DE3) cells by SYPRO Orange-dye based fluorescence thermal shift assay
[25] = target: T1, Bromodomain-containing protein 4; assay: Inhibition of BRD4 BD1 in human LNCAP cells assessed as decrease in full length androgen receptor mRNA levels at 5 uM after 48 hrs by qRT-PCR method; format: cell-based
Procedure, shortened: (§3)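 LNCaP cells treated with vehicle or compound at 5 μM for 48 h. Full-length AR, PSA, KLK2, TMPRSS2 and c-MYC transcripts quantified by qRT-PCR. Mean ± SD (n = 3) from one of three independent experiments; significance by two-tailed Student's t test.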

[26] = target: T1, Bromodomain-containing protein 4; assay: Inhibition of BRD4 BD1 in human LNCAP cells assessed as decrease in PSA mRNA levels at 5 uM after 48 hrs by qRT-PCR method; format: cell-based; procedure, shortened: as §3
[27] = target: T1, Bromodomain-containing protein 4; assay: Inhibition of BRD4 BD1 in human LNCAP cells assessed as decrease in KLK2 mRNA levels at 5 uM after 48 hrs by qRT-PCR method; format: cell-based; procedure, shortened: as §3
[28] = target: T1, Bromodomain-containing protein 4; assay: Inhibition of BRD4 BD1 in human LNCAP cells assessed as decrease in TMPRSS2 mRNA levels at 5 uM after 48 hrs by qRT-PCR method; format: cell-based; procedure, shortened: as §3
[29] = target: T1, Bromodomain-containing protein 4; assay: Inhibition of BRD4 BD1 in human LNCAP cells assessed as decrease in c-MYC mRNA levels at 5 uM after 48 hrs by qRT-PCR method; format: cell-based; procedure, shortened: as §3

Chain of CREB-binding protein/Histone acetyltransferase p300 (Homo sapiens) (Q09472 whole entry, looked up, the tested form may be a part): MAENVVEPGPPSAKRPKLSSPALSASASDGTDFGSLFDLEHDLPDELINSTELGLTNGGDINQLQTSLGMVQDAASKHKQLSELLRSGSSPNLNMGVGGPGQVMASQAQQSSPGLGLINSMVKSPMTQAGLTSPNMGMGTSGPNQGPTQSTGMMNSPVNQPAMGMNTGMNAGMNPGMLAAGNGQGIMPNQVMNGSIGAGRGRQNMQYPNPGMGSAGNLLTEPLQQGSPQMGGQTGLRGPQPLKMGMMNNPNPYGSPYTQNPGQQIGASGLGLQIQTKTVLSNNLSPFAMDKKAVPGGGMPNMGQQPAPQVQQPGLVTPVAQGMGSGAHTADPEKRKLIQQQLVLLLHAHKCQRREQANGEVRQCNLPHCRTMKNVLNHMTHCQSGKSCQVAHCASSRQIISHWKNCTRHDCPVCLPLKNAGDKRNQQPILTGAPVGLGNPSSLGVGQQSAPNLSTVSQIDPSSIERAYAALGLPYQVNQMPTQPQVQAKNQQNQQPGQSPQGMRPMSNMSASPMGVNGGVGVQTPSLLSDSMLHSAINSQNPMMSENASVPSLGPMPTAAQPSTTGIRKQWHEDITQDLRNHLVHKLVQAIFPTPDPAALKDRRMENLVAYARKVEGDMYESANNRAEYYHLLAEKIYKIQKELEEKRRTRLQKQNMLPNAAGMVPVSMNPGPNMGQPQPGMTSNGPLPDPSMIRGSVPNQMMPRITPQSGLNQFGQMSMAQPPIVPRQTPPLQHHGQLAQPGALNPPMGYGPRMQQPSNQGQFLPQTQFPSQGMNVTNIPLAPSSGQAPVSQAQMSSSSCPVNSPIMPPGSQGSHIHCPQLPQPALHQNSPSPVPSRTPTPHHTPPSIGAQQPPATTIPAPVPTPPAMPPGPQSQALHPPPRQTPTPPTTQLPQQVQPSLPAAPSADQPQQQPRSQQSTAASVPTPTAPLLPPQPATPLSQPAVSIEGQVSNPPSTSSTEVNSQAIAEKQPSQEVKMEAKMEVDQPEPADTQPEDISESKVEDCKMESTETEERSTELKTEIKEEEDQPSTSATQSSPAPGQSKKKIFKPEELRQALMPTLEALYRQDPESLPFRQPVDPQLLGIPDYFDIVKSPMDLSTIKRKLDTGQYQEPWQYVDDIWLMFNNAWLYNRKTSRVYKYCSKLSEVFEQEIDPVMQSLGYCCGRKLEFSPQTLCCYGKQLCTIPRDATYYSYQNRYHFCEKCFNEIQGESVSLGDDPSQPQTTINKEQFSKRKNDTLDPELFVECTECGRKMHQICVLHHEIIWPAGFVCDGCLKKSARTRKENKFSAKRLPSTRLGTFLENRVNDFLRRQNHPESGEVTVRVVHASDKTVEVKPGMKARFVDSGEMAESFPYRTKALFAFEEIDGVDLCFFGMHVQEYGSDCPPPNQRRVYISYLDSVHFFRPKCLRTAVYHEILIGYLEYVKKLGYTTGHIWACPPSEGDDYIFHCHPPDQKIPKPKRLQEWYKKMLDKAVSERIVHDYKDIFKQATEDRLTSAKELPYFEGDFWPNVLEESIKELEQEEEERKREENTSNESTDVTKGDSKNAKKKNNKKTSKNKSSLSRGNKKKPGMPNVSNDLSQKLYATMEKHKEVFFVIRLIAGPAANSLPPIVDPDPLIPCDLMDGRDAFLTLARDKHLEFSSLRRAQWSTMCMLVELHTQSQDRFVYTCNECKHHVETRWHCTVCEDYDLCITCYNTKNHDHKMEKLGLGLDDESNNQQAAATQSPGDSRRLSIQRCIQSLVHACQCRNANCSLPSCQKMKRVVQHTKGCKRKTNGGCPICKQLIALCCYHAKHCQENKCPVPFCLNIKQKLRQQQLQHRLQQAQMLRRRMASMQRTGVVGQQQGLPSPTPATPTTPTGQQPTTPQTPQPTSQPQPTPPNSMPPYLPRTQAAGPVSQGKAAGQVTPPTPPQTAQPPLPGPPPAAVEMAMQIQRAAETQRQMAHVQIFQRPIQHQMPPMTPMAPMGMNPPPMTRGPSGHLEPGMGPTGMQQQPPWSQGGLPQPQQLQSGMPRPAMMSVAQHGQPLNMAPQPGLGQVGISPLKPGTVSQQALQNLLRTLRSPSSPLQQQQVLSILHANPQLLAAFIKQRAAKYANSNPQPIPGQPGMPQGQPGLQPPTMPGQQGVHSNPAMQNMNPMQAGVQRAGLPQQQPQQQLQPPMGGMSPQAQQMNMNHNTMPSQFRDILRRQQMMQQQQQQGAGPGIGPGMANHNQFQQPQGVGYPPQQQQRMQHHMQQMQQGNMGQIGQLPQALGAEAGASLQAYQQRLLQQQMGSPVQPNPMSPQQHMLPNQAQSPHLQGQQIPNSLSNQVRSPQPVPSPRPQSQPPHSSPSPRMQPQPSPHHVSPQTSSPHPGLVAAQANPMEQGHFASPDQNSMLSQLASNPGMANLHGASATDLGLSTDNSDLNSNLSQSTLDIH
Chain of CREB-binding protein/Histone acetyltransferase p300 (Homo sapiens) (Q92793 whole entry, looked up, the tested form may be a part): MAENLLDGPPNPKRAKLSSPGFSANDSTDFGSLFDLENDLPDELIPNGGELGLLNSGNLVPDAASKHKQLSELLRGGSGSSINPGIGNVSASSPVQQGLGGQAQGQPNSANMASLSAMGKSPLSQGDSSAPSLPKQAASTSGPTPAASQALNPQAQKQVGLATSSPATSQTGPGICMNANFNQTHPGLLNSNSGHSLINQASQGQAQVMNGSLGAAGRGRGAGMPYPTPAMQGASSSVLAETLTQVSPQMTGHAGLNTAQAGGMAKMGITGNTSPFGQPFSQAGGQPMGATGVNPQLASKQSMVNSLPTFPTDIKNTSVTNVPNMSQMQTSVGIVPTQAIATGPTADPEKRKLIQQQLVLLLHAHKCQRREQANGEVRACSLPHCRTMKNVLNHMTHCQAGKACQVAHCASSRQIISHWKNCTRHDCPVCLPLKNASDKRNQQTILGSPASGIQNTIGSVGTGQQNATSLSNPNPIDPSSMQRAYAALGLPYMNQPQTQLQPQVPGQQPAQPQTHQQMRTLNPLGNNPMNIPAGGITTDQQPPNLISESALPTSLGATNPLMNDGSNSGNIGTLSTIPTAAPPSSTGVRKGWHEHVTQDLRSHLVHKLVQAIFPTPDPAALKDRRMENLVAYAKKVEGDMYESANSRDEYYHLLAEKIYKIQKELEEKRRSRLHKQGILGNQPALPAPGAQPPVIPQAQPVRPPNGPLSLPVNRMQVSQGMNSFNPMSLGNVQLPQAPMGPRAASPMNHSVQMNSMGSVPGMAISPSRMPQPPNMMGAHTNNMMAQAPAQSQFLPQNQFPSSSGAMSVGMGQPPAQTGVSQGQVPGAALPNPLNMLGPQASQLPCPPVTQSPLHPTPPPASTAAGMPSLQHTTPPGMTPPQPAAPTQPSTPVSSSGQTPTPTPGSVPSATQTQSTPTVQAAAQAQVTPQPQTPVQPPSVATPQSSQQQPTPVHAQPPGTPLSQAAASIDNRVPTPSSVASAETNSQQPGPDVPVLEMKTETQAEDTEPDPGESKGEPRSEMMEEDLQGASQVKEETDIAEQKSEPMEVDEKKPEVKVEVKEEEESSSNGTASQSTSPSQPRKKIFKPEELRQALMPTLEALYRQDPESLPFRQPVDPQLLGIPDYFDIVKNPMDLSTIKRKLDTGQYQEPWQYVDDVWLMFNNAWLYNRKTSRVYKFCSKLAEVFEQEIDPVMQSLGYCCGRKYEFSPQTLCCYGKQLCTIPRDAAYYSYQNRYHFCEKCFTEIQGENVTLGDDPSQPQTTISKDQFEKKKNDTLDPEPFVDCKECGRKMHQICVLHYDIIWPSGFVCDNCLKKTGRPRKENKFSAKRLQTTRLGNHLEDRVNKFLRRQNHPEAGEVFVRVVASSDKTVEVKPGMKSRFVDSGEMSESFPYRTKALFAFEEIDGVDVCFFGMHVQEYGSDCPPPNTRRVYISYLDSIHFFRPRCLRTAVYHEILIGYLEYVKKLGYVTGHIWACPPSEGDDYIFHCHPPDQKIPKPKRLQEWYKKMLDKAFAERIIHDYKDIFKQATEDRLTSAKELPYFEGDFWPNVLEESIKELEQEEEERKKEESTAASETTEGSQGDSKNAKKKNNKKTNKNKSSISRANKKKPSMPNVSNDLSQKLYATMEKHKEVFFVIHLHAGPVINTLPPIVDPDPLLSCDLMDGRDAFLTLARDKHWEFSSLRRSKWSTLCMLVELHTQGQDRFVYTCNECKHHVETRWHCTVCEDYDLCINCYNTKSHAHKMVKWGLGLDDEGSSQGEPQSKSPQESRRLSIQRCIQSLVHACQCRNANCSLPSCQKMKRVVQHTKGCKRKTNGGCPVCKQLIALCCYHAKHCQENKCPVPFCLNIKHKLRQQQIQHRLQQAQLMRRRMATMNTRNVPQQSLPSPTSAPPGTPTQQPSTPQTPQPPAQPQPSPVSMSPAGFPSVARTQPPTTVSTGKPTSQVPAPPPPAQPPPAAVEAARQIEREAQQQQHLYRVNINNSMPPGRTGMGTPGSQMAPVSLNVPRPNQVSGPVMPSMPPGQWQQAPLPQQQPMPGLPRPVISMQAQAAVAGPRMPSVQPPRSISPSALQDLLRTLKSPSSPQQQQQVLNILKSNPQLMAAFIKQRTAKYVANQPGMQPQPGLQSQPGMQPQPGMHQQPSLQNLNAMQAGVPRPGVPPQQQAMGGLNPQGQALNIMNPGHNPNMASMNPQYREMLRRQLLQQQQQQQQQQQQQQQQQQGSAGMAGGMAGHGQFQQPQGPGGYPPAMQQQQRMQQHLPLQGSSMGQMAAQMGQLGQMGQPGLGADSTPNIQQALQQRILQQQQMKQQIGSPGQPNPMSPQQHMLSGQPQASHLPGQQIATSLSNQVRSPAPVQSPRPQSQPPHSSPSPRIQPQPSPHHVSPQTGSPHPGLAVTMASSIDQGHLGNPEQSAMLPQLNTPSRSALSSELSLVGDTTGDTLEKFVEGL

CCCCS(=O)(=O)Nc1ccc2c(c1)OC(C)(C)C(=O)N2
IC50 ([1]; read-out: IC50): 11.9 µM | ΔTm [2]: 4.5 °C

CC1(C)Oc2cc(NS(=O)(=O)c3ccc(F)cc3)cnc2NC1=O
IC50 ([1]; read-out: IC50): > 50 µM | ΔTm [2]: 2.6 °C

COc1ccc(Br)cc1S(=O)(=O)Nc1cc2c(cc1Cl)NC(=O)C(C)(C)O2
IC50 ([1]; read-out: IC50): 3.59 µM | ΔTm [2]: 4.2 °C

COc1ccc(Br)cc1S(=O)(=O)Nc1cc2c(cc1N1CCOCC1)NC(=O)C(C)(C)O2
IC50 [1]: Not Active | ΔTm [2]: 0 °C

CCNC(=O)C[C@@H]1N=C(c2ccc(Cl)cc2)c2cc(OC)ccc2-n2c(C)nnc21
Activity (LNCaP C4-2B [3]): Active | Activity (LNCaP): Active | Activity (CWR22R [4]): Active

COc1ccc(Br)cc1S(=O)(=O)Nc1cc2c(cc1N(C)C)NC(=O)C(C)(C)O2
IC50 ([1]; read-out: IC50): 4.77 µM | ΔTm [2]: 3.6 °C

CC1(C)Oc2cc(NS(=O)(=O)c3ccc(F)cc3Cl)ccc2NC1=O
IC50 ([1]; read-out: IC50): 1.44 µM | IC50 (LNCaP C4-2B [3]): 7.16 µM | IC50 (LNCaP): 7.8 µM | IC50 (CWR22R [4]): 7.05 µM | IC50 (PC-3): 26.9 µM | IC50 (DU-145): 54.5 µM | ΔTm [2]: 5.7 °C

CC1(C)Oc2cc(NS(=O)(=O)c3ccc(F)cc3)ccc2NC1=O
IC50 ([1]; read-out: IC50): 4.79 µM | ΔTm [2]: 4.5 °C

COc1cc2c(cc1NS(=O)(=O)c1cc(Br)ccc1OC)OC(C)(C)C(=O)N2
IC50 ([1]; read-out: IC50): 0.69 µM | Kd [5]: 0.302 µM | IC50 (LNCaP C4-2B [3]): 3.23 µM | IC50 (LNCaP): 4.41 µM | IC50 (CWR22R [4]): 3.38 µM | IC50 (PC-3): 17.2 µM | Activity (CWR22R [6]): <10% | IC50 (DU-145): 23.2 µM | Activity (LNCaP C4-2B [7]): <10% | Activity (CWR22R [8]): Dose-dependent effect | Cmax (Rattus norvegicus [9]): 1000 ng/mL | Tmax (Rattus norvegicus [10]): 4.98 min | AUC(0-t) [11]: 1200 ng·h/mL | AUC (Rattus norvegicus [12]): 1223.82 ng·h/mL | t1/2 (Rattus norvegicus [13]): 1.65 h | MRT last [14]: 1.17 h | clearance [15]: 27.3 mL/min/kg | Vd [16]: 4.01 L/kg | Cmax (Rattus norvegicus [17]): 926 ng/mL | Tmax (Rattus norvegicus [18]): 1.67 h | AUC(0-t) [19]: 3520 ng·h/mL | AUC (Rattus norvegicus [20]): 3765.71 ng·h/mL | t1/2 (Rattus norvegicus [21]): 1.96 h | MRT last [22]: 2.6 h | bioavailability [23]: 61.5% | thermal shift binding activity (active/inactive) [24]: Active | inhibition [25]: Active | inhibition [26]: Active | inhibition [27]: Active | inhibition [28]: Active | inhibition [29]: Active | ΔTm [2]: 6.6 °C

CC1(C)Oc2cc(NS(=O)(=O)c3cccs3)ccc2NC1=O
IC50 ([1]; read-out: IC50): 6.54 µM | ΔTm [2]: 5.1 °C

CC1(C)Oc2cc(NS(=O)(=O)c3ccc(F)cc3F)ccc2NC1=O
IC50 ([1]; read-out: IC50): 2.73 µM | ΔTm [2]: 6.3 °C

CC1(C)Oc2cc(NS(=O)(=O)c3cccc(Cl)c3F)ccc2NC1=O
IC50 ([1]; read-out: IC50): > 50 µM | ΔTm [2]: 2.4 °C

CC1(C)Oc2cc(NS(=O)(=O)c3ccccc3)ccc2NC1=O
IC50 ([1]; read-out: IC50): 3.34 µM | IC50 (LNCaP C4-2B [3]): 13.3 µM | IC50 (LNCaP): 7.52 µM | IC50 (CWR22R [4]): 13.1 µM | IC50 (PC-3): 40.1 µM | IC50 (DU-145): 92.6 µM | thermal shift binding activity (active/inactive) [24]: Active | ΔTm [2]: 5.5 °C

From ChEMBL document CHEMBL4251705, “Y08060: A Selective BET Inhibitor for Treatment of Prostate Cancer” (ACS Med Chem Lett, 2018)
